ChEMBL document CHEMBL1806387, “Discovery of 1,2,4-thiadiazolidine-3,5-dione analogs that exhibit unusual and selective rapid cell death kinetics against acute myelogenous leukemia cells in culture” (Bioorg Med Chem Lett, 2011)
Calls of active or inactive are those of the source. No cut-off for these calls is given here.

Assays:
MV4-11 [1] = test: Cytotoxicity against human MV411 cells after 24 hrs by Annexin V-Fluorescein isothiocyanate and 7-aminoactinomycin D staining; assay type: functional; conditions: MV4-11, 24 h, read-out: LD50 (the source's name)
Method in brief: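 MV4-11 human AML cells (ATCC) seeded at 300,000 cells/mL in IMDM with 10% FBS. Cells exposed to at least 4 concentrations for 24 hours. Stained with Annexin V-FITC and 7-AAD, then run on flow cytometry (BD LSRII) 15 minutes later. Viable cells gated as Annexin V-negative/7-AAD-negative and expressed as percent of untreated control.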

[2] = Cytotoxicity against human hematopoietic stem cells assessed as reduction of cell viability after 24 hrs by Annexin V-Fluorescein isothiocyanate and 7-aminoactinomycin D staining; assay type: cell-based
MV4-11 [3] = test: Cytotoxicity against human MV411 cells assessed as reduction of cell viability at 10 uM after 30 mins by Annexin V-Fluorescein isothiocyanate and 7-aminoactinomycin D staining; assay type: functional, cell-based
Method in brief: (§1)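 MV4-11 cells (ATCC) seeded at 300,000 cells/mL in IMDM with 10% FBS and exposed to compound for the stated time in time-course runs. Cells stained with Annexin V-FITC plus 7-AAD and read by flow cytometry 15 minutes later. Viability is the Annexin V-negative/7-AAD-negative fraction, expressed relative to untreated control.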

MV4-11 [4] = test: Cytotoxicity against human MV411 cells assessed as reduction of cell viability at 5 uM after 1 to 2 hrs by Annexin V-Fluorescein isothiocyanate and 7-aminoactinomycin D staining; assay type: functional, cell-based; method in brief: as §1
MV4-11 [5] = test: Cytotoxicity against human MV411 cells assessed as reduction of cell viability at 20 uM after 2 hrs by Annexin V-Fluorescein isothiocyanate and 7-aminoactinomycin D staining; assay type: functional, cell-based; method in brief: as §1
MV4-11 [6] = test: Cytotoxicity against human MV411 cells assessed as reduction of cell viability at 10 uM after 2 hrs by Annexin V-Fluorescein isothiocyanate and 7-aminoactinomycin D staining; assay type: functional, cell-based; method in brief: as §1
MV4-11 [7] = test: Cytotoxicity against human MV411 cells assessed as reduction of cell viability at 5 uM after 30 mins by Annexin V-Fluorescein isothiocyanate and 7-aminoactinomycin D staining; assay type: functional; method in brief: as §1
MV4-11 [8] = test: Cytotoxicity against human MV411 cells assessed as reduction of cell viability at 20 uM after 30 mins by Annexin V-Fluorescein isothiocyanate and 7-aminoactinomycin D staining; assay type: functional; method in brief: as §1
MV4-11 [9] = test: Cytotoxicity against human MV411 cells assessed as reduction of cell viability at 5 uM after 24 hrs by Annexin V-Fluorescein isothiocyanate and 7-aminoactinomycin D staining; assay type: functional, cell-based; method in brief: as §1
MV4-11 [10] = test: Cytotoxicity against human MV411 cells assessed as reduction of cell viability at 10 uM after 24 hrs by Annexin V-Fluorescein isothiocyanate and 7-aminoactinomycin D staining; assay type: functional, cell-based; method in brief: as §1

| Compound | CC50 (MV4-11 [1]) [µM] | Activity [2] | other results |
| --- | --- | --- | --- |
| CCn1sc(=O)n(Cc2ccccc2)c1=O [KRM-7777] | 9.21 | Non-toxic | – |
| O=C([O-])c1ccc(Cn2c(=O)sn(CCCl)c2=O)cc1.[Na+] | > 20 | Non-toxic | – |
| O=c1sn(CCCl)c(=O)n1Cc1ccccc1 | 2.03 | Non-toxic | Activity (MV4-11 [3]): Active; Activity (MV4-11 [4]): Active |
| C=CCn1sc(=O)n(Cc2ccc(CN)cc2)c1=O.Cl | 6.7 | Non-toxic | – |
| Cl.NCc1cccc(Cn2c(=O)sn(CCCl)c2=O)c1 | 4.4 | Non-toxic | – |
| Cn1sc(=O)n(Cc2ccccc2)c1=O | 4.01 | Non-toxic | Activity (MV4-11 [5]): Active |
| O=c1sn(CCBr)c(=O)n1Cc1ccccc1 | 3.5 | Non-toxic | Activity (MV4-11 [6]): Active; Activity (MV4-11 [7]): 50% |
| Cl.NCc1ccc(Cn2c(=O)sn(CCCl)c2=O)cc1 | 3.01 | Non-toxic | – |
| Cl.NCc1ccc(Cn2c(=O)sn(CCBr)c2=O)cc1 | 4.51 | Non-toxic | – |
| CCn1sc(=O)n(Cc2ccc(CN)cc2)c1=O.Cl | 15.5 | Non-toxic | – |
| CCCn1sc(=O)n(Cc2ccccc2)c1=O | 11.6 | Non-toxic | – |
| C=CCn1sc(=O)n(Cc2ccccc2)c1=O | 9.2 | Non-toxic | Activity (MV4-11 [5]): Active; Activity (MV4-11 [8]): 50%; Activity (MV4-11 [9]): inactive; Activity (MV4-11 [10]): Active |
